Drawing on ChEMBL document CHEMBL1152830, “Synthesis of 2-sulfanyl-6-methyl-1,4-dihydropyrimidines as a new class of antifilarial agents” (Eur J Med Chem, 2008), this text covers inhibition and Activity for 14 compounds.

Each structure is given as a SMILES string. Active and inactive are the calls of the source. The rule behind the calls is not given here.

Series [1] relates to Brugia malayi. Kind of series: Antifilarial activity against Brugia malayi sub-periodic strain at 100 uM by MTT reduction assay. The series is classed as functional. In a few lines:
(§1)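 MTT reduction was measured on adult B. malayi worms after in vitro drug exposure. Each result is percent inhibition of MTT reduction relative to vehicle control, given as mean ± SD.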
For orientation: Formazan colour is commonly taken as a measure of viable cells.

For series [2], the system named is Brugia malayi. The experiment in a line: Antifilarial activity against Brugia malayi sub-periodic strain assessed as complete loss of motility at 100 uM. In kind it is functional, organism-based. The essentials: (§2)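 Adult B. malayi worms kept in vitro with compound, then motility scored. The worms were also moved to fresh drug-free medium at 37 °C for 30 min to judge whether paralysis was irreversible. The vehicle served as control.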

Series [3] relates to Brugia malayi. Kind of series: Antifilarial activity against Brugia malayi sub-periodic strain assessed as motility at 100 uM. In kind it is functional, organism-based. In a few lines:
as §2

For series [4], the system named is Brugia malayi. The experiment in a line: Antifilarial activity against Brugia malayi sub-periodic strain at 50 uM by MTT reduction assay. In kind it is functional. In a few lines: as §1
For series [5], the system named is Brugia malayi. Kind of series: Antifilarial activity against Brugia malayi sub-periodic strain at 25 uM by MTT reduction assay. In kind it is functional. In a few lines:
as §1

In series [6] the test system is Brugia malayi. Kind of series: Antifilarial activity against Brugia malayi sub-periodic strain assessed as motility at 50 uM. In kind it is functional, organism-based. In a few lines:
as §2

The subject of series [7] is Brugia malayi. The experiment in a line: Antifilarial activity against Brugia malayi sub-periodic strain assessed as motility at 25 uM. The series is classed as functional, organism-based. In a few lines:
as §2

In series [8] the test system is Brugia malayi. Kind of series: Antifilarial activity against Brugia malayi sub-periodic strain assessed as sluggish motility at 25 uM. In kind it is functional, organism-based. In a few lines: as §2
The subject of series [9] is Brugia malayi. The experiment in a line: Embryostatic activity against Brugia malayi sub-periodic strain in Mastomys coucha assessed as sterilized female worms at 100 mg/kg, ip for 5 days. In kind it is functional. As to conditions: route intraperitoneal.
The test system of series [10] is Mastomys coucha. Kind of series: Toxicity against Mastomys coucha assessed as mortality at 50 to 100 mg/kg, ip for 5 days measured after 15 days. The series is classed as organism-based. The note with it: in vivo, 360 h. Also on record: dose 50-100 mg/kg, route intraperitoneal. The essentials: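 Normal (uninfected) Mastomys coucha received the compound i.p. once daily for 5 days. Animals were watched for mortality and for adverse effects on general and gross health during dosing and for up to 15 days after treatment.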

Series [11] concerns Brugia malayi. Kind of series: Antifilarial activity against Brugia malayi sub-periodic strain assessed as complete loss of motility at 50 uM. The series is classed as functional, organism-based. The essentials: as §2
For series [12], the system named is Brugia malayi. Kind of series: Antifilarial activity against Brugia malayi sub-periodic strain in Mastomys coucha assessed as microfilarial count at 100 mg/kg, ip for 5 days measured after 8 days. In kind it is functional. The note with it: route intraperitoneal.
The subject of series [13] is Brugia malayi. Kind of series: Antifilarial activity against Brugia malayi sub-periodic strain in Mastomys coucha assessed as reduction in worm burden at 100 mg/kg, ip for 5 days relative to control. The series is classed as functional. Also noted: scale not given: the % may be the effect or the level left. The note with it: route intraperitoneal.
Series [14] deals with Brugia malayi. Kind of series: Embryostatic activity against Brugia malayi sub-periodic strain in Mastomys coucha assessed as sterilized female worms at 25 mg/kg, ip for 5 days. As to conditions: route intraperitoneal. The series is classed as functional.
For series [15], the system named is Brugia malayi. Kind of series: Antifilarial activity against Brugia malayi sub-periodic strain at 200 uM by MTT reduction assay. The series is classed as functional, organism-based. The essentials:
as §1

The test system of series [16] is Brugia malayi. The experiment in a line: Antifilarial activity against Brugia malayi sub-periodic strain at 400 uM by MTT reduction assay. The series is classed as functional, organism-based. The essentials:
as §1

Series [17] relates to Brugia malayi. Kind of series: Antifilarial activity against transplanted adult worms of Brugia malayi sub-periodic strain in Meriones unguiculatus assessed as reduction in worm burden 12.5 mg/kg, ip for 5 days relative to control. In kind it is functional, organism-based. Also on record: dose 12.5 mg/kg. The essentials: (§3)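 Meriones unguiculatus (jirds) carrying transplanted adult B. malayi were dosed i.p. once daily for 5 days, 5 animals per group. Microfilariae in the peritoneal cavity were checked. Live male and female worms and sterilized females were counted. Results are percent relative to untreated controls, given as mean ± SD.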

In series [18] the test system is Brugia malayi. The experiment in a line: Antifilarial activity against Brugia malayi sub-periodic strain in Mastomys coucha assessed as reduction in worm burden at 25 mg/kg, ip for 5 days relative to control. As to conditions: route intraperitoneal. Also on record: scale not given: the % may be the effect or the level left. In kind it is functional.
For series [19], the system named is Brugia malayi. The experiment in a line: Antifilarial activity against Brugia malayi sub-periodic strain assessed as motility at 200 uM. The series is classed as functional, organism-based. The essentials: as §2
In series [20] the test system is Brugia malayi. The experiment in a line: Embryostatic activity against transplanted adult worms of Brugia malayi sub-periodic strain in Meriones unguiculatus assessed as sterilized female worms at 12.5 mg/kg, ip for 5 days. In kind it is functional. The note with it: route intraperitoneal. In a few lines: as §3
The test system of series [21] is Brugia malayi. The experiment in a line: Antifilarial activity against Brugia malayi sub-periodic strain in Mastomys coucha assessed as microfilarial count at 25 mg/kg, ip for 5 days measured after 8 days. The series is classed as functional. As to conditions: route intraperitoneal.
The test system of series [22] is Brugia malayi. Kind of series: Antifilarial activity against Brugia malayi sub-periodic strain assessed as sluggish motility at 400 uM. The series is classed as functional, organism-based. The essentials: as §2
Series [23] relates to Brugia malayi. The experiment in a line: Antifilarial activity against Brugia malayi sub-periodic strain in Mastomys coucha assessed as reduction in worm burden at 50 mg/kg, ip for 5 days relative to control. In kind it is functional. Also noted: scale not given: the % may be the effect or the level left. As to conditions: route intraperitoneal.
For series [24], the system named is Brugia malayi. Kind of series: Antifilarial activity against Brugia malayi sub-periodic strain assessed as complete loss of motility at 25 uM. In kind it is functional, organism-based. In a few lines:
as §2

The subject of series [25] is Brugia malayi. Kind of series: Embryostatic activity against transplanted adult worms of Brugia malayi sub-periodic strain in Meriones unguiculatus assessed as sterilized female worms at 100 mg/kg, ip for 5 days. The note with it: route intraperitoneal. The series is classed as functional. In a few lines: as §3
Series [26] has as its system Brugia malayi. Kind of series: Embryostatic activity against Brugia malayi sub-periodic strain in Mastomys coucha assessed as sterilized female worms at 50 mg/kg, ip for 5 days. The note with it: route intraperitoneal. In kind it is functional.
Series [27] concerns Brugia malayi. Kind of series: Antifilarial activity against Brugia malayi sub-periodic strain in Mastomys coucha assessed as microfilarial count at 50 mg/kg, ip for 5 days measured after 8 days. The series is classed as functional. The note with it: route intraperitoneal.
For series [28], the system named is Brugia malayi. Kind of series: Antifilarial activity against transplanted adult worms of Brugia malayi sub-periodic strain in Meriones unguiculatus assessed as reduction in worm burden 100 mg/kg, ip for 5 days relative to control. Also noted: scale not given: the % may be the effect or the level left. The note with it: route intraperitoneal. The series is classed as functional. The essentials:
as §3

In general, inhibition refers to the relative decrease from the control value, in per cent. `CCCCCCCCCCCCCCSC1=NC(c2cccc3ccccc23)C(C(=O)OCC)=C(C)N1` (centres undefined): 100 µM produced 24.3% inhibition in series [1]. The outcome in [2] was Active.
For the compound `CCCCCCCCCCCCCCSC1=NC(c2ccc(OC)cc2)C(C(=O)OCC)=C(C)N1` (centres undefined), the outcome in [3], in series [6] and in series [7] was inactive. For the same compound, the inhibition entry in series [1], in series [4] and in [5] was “inactive” each time.
In the case of `CCOC(=O)C1=C(C)NC(SCc2ccccc2)=NC1c1ccc(OC)cc1` (centres undefined), the inhibition at 100 µM in [1] was determined as 52.1%. Besides, in series [4], the inhibition at 50 µM worked out at 19.3%. For the same compound, the inhibition result in series [5] is “inactive”. For the same compound, the result in [8], in [2] and in series [11] was Active. The Activity is 34.58% in [9], “Non-toxic” in [10], 89.7 in series [12] and 19.66% in series [13].
`CCN(CC)C(=O)N1CCN(C)CC1.O=C(O)CC(O)(CC(=O)O)C(=O)O` [DIETHYLCARBAMAZINE CITRATE]: the Activity is on record as 29.7% in series [14], 0% in series [18], 10.53% in series [20] and 20.33 in series [21]. For the same compound, the outcome in series [3], in series [17], in series [6] and in [19] was inactive. For the same compound, the inhibition entry in series [1], in series [4], in series [15] and in series [16] was “inactive” throughout. Besides, in [22], the result was Active.
For the compound `CCCCCSC1=NC(c2ccc(F)cc2)C(C(=O)OCC)=C(C)N1` (centres undefined), the inhibition at 100 µM in series [1] came out at 68.6%. For the same compound, testing at 50 µM in series [4] gave an inhibition of 68.5%. In [5], this compound gave an inhibition at 25 µM of 25.8%. Moreover, the Activity was 67.71% in series [9]; “Non-toxic” in series [10]; 30.8% in series [23]; 142.67 in series [12]; 34.31% in series [25]; 38.1% in series [26]. For the same compound, the Activity in [27] turned out to be 116.5; in [28], 46.03%; in [13] it was 50%. For the same compound, the result in [2], in series [11] and in series [24] was Active.
Regarding `CCCCCSC1=NC(c2cccc([N+](=O)[O-])c2)C(C(=O)OCC)=C(C)N1` (centres undefined), the outcome in series [3] was inactive. The compound also showed an inhibition at 100 µM in series [1] of 15.4%.
Take `CCOC(=O)C1=C(C)NC(SCc2ccccc2)=NC1c1cccc([N+](=O)[O-])c1` (centres undefined): 100 µM produced 43.1% inhibition in [1]. Besides, the outcome in series [2] was Active.
For `CCCCCSC1=NC(c2ccc(Cl)cc2)C(C(=O)OCC)=C(C)N1` (centres undefined), the outcome in [3] was inactive. Moreover, in [1], the inhibition entry was “inactive”.
Turning to `CCCCCSC1=NC(c2cccc3ccccc23)C(C(=O)OCC)=C(C)N1` (centres undefined), the outcome in series [3] was inactive. Besides, the inhibition entry in series [1] was “inactive”.
For the compound `CCCCSC1=NC(c2cccc([N+](=O)[O-])c2)C(C(=O)OCC)=C(C)N1` (centres undefined), at 100 µM the inhibition in series [1] was 25.7%. Also, the result in series [2] was Active.
Turning to `CCCCCSC1=NC(c2ccc(OC)cc2)C(C(=O)OCC)=C(C)N1` (centres undefined), the result in series [3] was inactive. Moreover, in [1], the inhibition at 100 µM is 22.4%.
`CCCCCCCCCCCCCCSC1=NC(c2ccc(F)cc2)C(C(=O)OCC)=C(C)N1` (centres undefined): the inhibition result in series [1] and in series [4] was “inactive” in each case. Besides, in [2], the result was Active. Besides, the outcome in series [6] was inactive.
With `CCOC(=O)C1=C(C)NC(SCc2ccccc2)=NC1c1cccc2ccccc12` (centres undefined), in series [1], at 100 µM the inhibition was 18.9%. In addition, in [2], the outcome was Active.
In the case of `CCCCSC1=NC(c2cccc3ccccc23)C(C(=O)OCC)=C(C)N1` (centres undefined), the inhibition at 100 µM in series [1] amounted to 49%. The inhibition entry in series [4] is “inactive”. In [5], this compound displayed an inhibition at 25 µM of 30.4%. In addition, the result in series [8], in [2] and in [11] was Active. Besides, the Activity in series [9] was 25.77%; in series [10], “Non-toxic”; in series [12], 47.33; in series [13] it was 0%.
